{"source": "the RNAGym collection of RNA variant scans (doi:10.1126/science.aae0568)", "parents": {"B1": {"name": "tRNA (parent)", "chain": "GUUCCGUUGGCGUAAUGGUAACGCGUCUCCCUCCUAAGGAGAAGACUGCGGGUUCGAGUCCCGUACGGAACG"}}, "note": "Variants at the floor of the assay were thinned out."}
{"variants_of": "B1", "assay": "yeast fitness relative to wild type (ratio to wild type); higher = fitter; tRNA-Arg(CCU), competitive growth, 37 C, YPD", "outline": "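Changes in genotype frequencies gave Darwinian fitness relative to wild type. Frequencies were read by 100-nucleotide paired-end sequencing of gene amplicons before and after pooled Saccharomyces cerevisiae strains, carrying tRNA-Arg(CCU) gene variants at the native locus, were competed in YPD at 37°C for 24 hours in six replicates. A genotype was kept only with ≥ 100 starting reads, and estimates < 0.5 were set to 0.5.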"}
{"variant": "GUUCCGUUGGCGUAAUGGUAACGCGUCUCCCUCGUAAGGAGAAGACUGCGGGUUCGAGUCCCAUACAGAACG", "note": "[C34G G63A G67A]", "yeast fitness": "≤ 0.5"}
{"variant": "GUUCCGUUGGCGUAAUGGUAACGCGUCUCCCUCGUAAGGAGAAGACUGGGGGUCCGAGUCUCGUACGGGACG", "note": "[C34G C49G U54C C61U A69G]", "yeast fitness": "≤ 0.5"}
{"variant": "GUUCCGUUGGCGUAAUGGUAACGCGUCUCCCUCUUCAGGAGAAGACUGCGGGUUCGAGUCCCGUACGGACCG", "note": "[C34U A36C A70C]", "yeast fitness": 0.594}
{"variant": "GUUCCGUUGGCGUAAUGGUAACGCGUCUCCCUCGUAAGGAGAAGACUGCGGGUUCGACUCCCGUACGGCACG", "note": "[C34G G58C A69C]", "yeast fitness": 0.576}
{"variant": "GUUCCGUUGGCGUAAUGGUAACGCGUCUCCCUCUUGAGGAGAAGACUGCGGGUUAGAGUCCCGUACGGAACG", "note": "[C34U A36G C55A]", "yeast fitness": "≤ 0.5"}
{"variant": "GUUCCGUUGGCGUAAUGGUAACGCGUCUCCCUCUUUAGGAGAAGACUGCGGGUUCGAGUCCCGUACGGAACG", "note": "[C34U A36U]", "yeast fitness": "≤ 0.5"}
{"variant": "GUUCCGUUGGCGUAAUGGUAACGCGUCUCCCUCGUAAGGAGAAGACUGCGGGUUCGAGCCCCGUACGGAACG", "note": "[C34G U59C]", "yeast fitness": 0.602}
{"variant": "GUUCCGUUGGCGUAAUGGUAACGCGUCUCCCUCGUAAGGAGAAGACUGCGGGUUCGAGGCCCGUACGUAACG", "note": "[C34G U59G G68U]", "yeast fitness": 0.576}
{"variant": "GUUCCGUUGGCGUAAUGGUAACGCGUCUCCCUCGAAAGGAGAAGACUGCGGGUUCGUGUCCCGUACGGAACG", "note": "[C34G U35A A57U]", "yeast fitness": "≤ 0.5"}
{"variant": "GUUCCGUUGGCGUAAUGGUAACGCGUCUCCCUCGUAAGGAGAAGACUGCGGGUUCGCGUCCCAUACGGAACG", "note": "[C34G A57C G63A]", "yeast fitness": "≤ 0.5"}
{"variant": "GUUCCGUUGGCGUAAUGGUAACGCGUCUCCCUCGUAAGGAGAAAACUGAGGGAUCGAGUCCCGUACGGUACG", "note": "[C34G G44A C49A U53A A69U]", "yeast fitness": "≤ 0.5"}
{"variant": "GUUCCGUUGGCGUAAUGGUAACGCGUCUCCCUCGUAAGGAGAAGACUGGGGGUUCGAGUCUCGUACGGACCG", "note": "[C34G C49G C61U A70C]", "yeast fitness": "≤ 0.5"}
{"variant": "GUUCCGUUGGCGUAAUGGUAACGCGUCUCCCUCGUAAGGAGAAGAAUGCGGGUUCGAGUCCUGUACGGAACG", "note": "[C34G C46A C62U]", "yeast fitness": 0.541}
{"variant": "GUUCCGUUGGCGUAAUGGUAACGCGUCUCCCUCUUAUGGAGAAGACUGCGGGUUCGAGUCCCGUAUGGAACG", "note": "[C34U A37U C66U]", "yeast fitness": "≤ 0.5"}
{"variant": "GUUCCGUUGGCGUAAUGGUAACGCGUCUCCCUCUUAGGGAGAAGACUGCGGGUUCGAGUCCCGUACGGAACG", "note": "[C34U A37G]", "yeast fitness": 0.538}
{"variant": "GUUCCGUUGGCGUAAUGGUAACGCGUCUCCCUCGUAAGGAGAAGACUGCGGGUUCGGGUCCCGUACGGAACG", "note": "[C34G A57G]", "yeast fitness": 0.568}
{"variant": "GUUCCGUUGGCGUAAUGGUAACGCGUCUCCCUCGUAAGGAGAAGACUGCGGGUUCGUGUCCCGUACGGAACG", "note": "[C34G A57U]", "yeast fitness": 0.523}
{"variant": "GUUCCGUUGGCGUAAUGGUAACGCGUCUCCCUCGUAAGGAGAUGACUGCGGGUUUGCGUCCCGUAAGGAACG", "note": "[C34G A43U C55U A57C C66A]", "yeast fitness": 0.639}
{"variant": "GUUCCGUUGGCGUAAUGGUAACGCGUCUCCCUCUUUAGGAGAAGACUGCGGGUUCGAGUCCCGUAUGGAACG", "note": "[C34U A36U C66U]", "yeast fitness": "≤ 0.5"}
{"variant": "GUUCCGUUGGCGUAAUGGUAACGCGUCUCCCUCGUAAGGAACAGACUGCGGGUUCGAGUCCCGUAUGGAACG", "note": "[C34G G41A A42C C66U]", "yeast fitness": "≤ 0.5"}
{"variant": "GUUCCGUUGGCGUAAUGGUAACGCGUCUCCCUCGUAAGGAGAAGACUGCGGGUUCGAGUCCCGUAAGGCACG", "note": "[C34G C66A A69C]", "yeast fitness": 0.599}
{"variant": "GUUCCGUUGGCGUAAUGGUAACGCGUCUCCCUCUUAUGGAGAAGACUGCGGGUUCGACUCCCGUACGGAACG", "note": "[C34U A37U G58C]", "yeast fitness": 0.543}
{"variant": "GUUCCGUUGGCGUAAUGGUAACGCGUCUCCCUCGUAAGGAACAGACUGCGGGUUCGAGUCCCGUACCGAACG", "note": "[C34G G41A A42C G67C]", "yeast fitness": 0.597}
{"variant": "GUUCCGUUGGCGUAAUGGUAACGCGUCUCCCUCUUUAGGAGAAGACUGCGGCUUCGAGUCCCGUACGGUACG", "note": "[C34U A36U G52C A69U]", "yeast fitness": "≤ 0.5"}
{"variant": "GUUCCGUUGGCGUAAUGGUAACGCGUCUCCCUCGUAAGGAGAAGACUGCGGGUUGGAGCUCCGUACUGACCG", "note": "[C34G C55G U59C C60U G67U A70C]", "yeast fitness": "≤ 0.5"}
{"variant": "GUUCCGUUGGCGUAAUGGUAACGCGUCUCCCUCGUAAGGAGAAGACUGCGGGUUCGAGUCCGGUACGGAACG", "note": "[C34G C62G]", "yeast fitness": 0.559}
{"variant": "GUUCCGUUGGCGUAAUGGUAACGCGUCUCCCUCGUAAGGAGAAGACGGCGGGUUCGAGUCCCGUACGGAACG", "note": "[C34G U47G]", "yeast fitness": 0.561}
{"variant": "GUUCCGUUGGCGUAAUGGUAACGCGUCUCCCUCGUAAGGAGAAGACUGCGGCUUCGAGUCCCGUACGGAUCG", "note": "[C34G G52C A70U]", "yeast fitness": 0.542}
{"variant": "GUUCCGUUGGCGUAAUGGUAACGCGUCUCCCUCUUAUGGAAAAGACUGCCGGUUCGAGUCCCGUACGGAACG", "note": "[C34U A37U G41A G50C]", "yeast fitness": "≤ 0.5"}
{"variant": "GUUCCGUUGGCGUAAUGGUAACGCGUCUCCCUCGUAAGGAGAAGACUGCGGGUUCGAGACCCGUACGAAACG", "note": "[C34G U59A G68A]", "yeast fitness": "≤ 0.5"}
{"variant": "GUUCCGUUGGCGUAAUGGUAACGCGUCUCCCUCGUAAAGAGAAGACUGCGGGUUCGAGUCCCGUACGGAACG", "note": "[C34G G38A]", "yeast fitness": 0.624}
{"variant": "GUUCCGUUGGCGUAAUGGUAACGCGUCUCCCUCGUAACGAGAAGACUGCGGGUUCGAGUCCCGUACGGAACG", "note": "[C34G G38C]", "yeast fitness": 0.587}
{"variant": "GUUCCGUUGGCGUAAUGGUAACGCGUCUCCCUCGUAAGGAGAAGCCUGCGGGUUCGAGUCCGGUACGGAACG", "note": "[C34G A45C C62G]", "yeast fitness": "≤ 0.5"}
{"variant": "GUUCCGUUGGCGUAAUGGUAACGCGUCUCCCUCGUAAGGAGAAGACUACGGGUUCGGGUCCCGUACGGAACG", "note": "[C34G G48A A57G]", "yeast fitness": 0.631}
{"variant": "GUUCCGUUGGCGUAAUGGUAACGCGUCUCCCUCGUAAGGAGAAGACUGGGGGUUCGAGUCCCGUACGCAACG", "note": "[C34G C49G G68C]", "yeast fitness": 0.629}
{"variant": "GUUCCGUUGGCGUAAUGGUAACGCGUCUCCCUCGUAAGGAGAAGACUGGGGGUACGCGUCCCGUACGAAACG", "note": "[C34G C49G U54A A57C G68A]", "yeast fitness": "≤ 0.5"}
{"variant": "GUUCCGUUGGCGUAAUGGUAACGCGUCUCCCUCUUCAGGCGAAGACUGCGGGUUAGAGUCCCGUAUGGAACG", "note": "[C34U A36C A40C C55A C66U]", "yeast fitness": 0.526}
